Laboratory results taken from ChEMBL document CHEMBL2311397, “Design and synthesis of cyclopropylamide analogues of combretastatin-A4 as novel microtubule-stabilizing agents” (J Med Chem, 2013).
Active and inactive are the calls of the source. No cut-off for these calls is given here.

What was measured:
HeLa [1] = test: Cytotoxicity against paclitaxel-resistant human HeLa cells after 48 hrs by MTT assay; format: functional, cell-based
How it was run: (§1)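 Log-phase cells (40000–50000 cells/mL) grown in DMEM with 10% fetal calf serum (5% CO2, 37 °C) and exposed 48 h to five concentrations, 3–5 replicates. Read-out was MTT with absorbance at 570 nm; IC50 reported as mean ± SD of three independent experiments. Resistant A549 and HeLa sublines were made by stepwise paclitaxel selection; resistance index = IC50(resistant)/IC50(sensitive).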

A549 [2] = test: Induction of apoptosis in human A549 cells assessed as viable cells at 10 uM after 24 hrs by annexin V-FITC/propidium iodide staining-based flow cytometry (reference value: 94.08%); format: functional; settings: A549, 24 h, read-out: Activity
A549 [3] = test: Cell cycle arrest in human A549 cells assessed as accumulation at G1 phase at 0.1 uM after 24 hrs by propidium iodide staining-based flow cytometry (reference value: 87.56 %); format: functional
A549 [4] = test: Induction of apoptosis in human A549 cells early apoptotic cells at 5 uM after 24 hrs by annexin V-FITC/propidium iodide staining-based flow cytometry (reference value: 0.73 %); format: functional
A549 [5] = test: Cell cycle arrest in human A549 cells assessed as accumulation at S phase at 0.1 uM after 24 hrs by propidium iodide staining-based flow cytometry (reference value: 9.12 %); format: functional
A549 [6] = test: Cell cycle arrest in human A549 cells assessed as accumulation at G1 phase at 1 uM after 24 hrs by propidium iodide staining-based flow cytometry (reference value: 87.56 %); format: functional
A549 [7] = test: Effect on spindle microtubule dynamics in human A549 cells at 10 uM after 22 hrs by DAPI/FITC staining-based laser fluorescence confocal microscopic analysis; format: functional, cell-based
How it was run: (§2)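 Confocal imaging of A549 cells exposed for 22 h to compound or vehicle (0.2% DMSO final), added at 70% confluency after overnight growth. Fixation followed by 0.5% Triton X-100 permeabilization and 10% goat serum blocking; tubulin stained with FITC anti-α-tubulin (1:100, 2 h, 37 °C), nuclei counterstained with DAPI. Wide-field images taken at 10–15 random slide locations.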

HeLa [8] = test: Resistance index, ratio of IC50 for paclitaxel-resistant human HeLa cells to IC50 for paclitaxel-sensitive human HeLa cells; format: functional; how it was run: as §1
A549 [9] = test: Antimitotic activity against human A549 cells assessed as cell mitotic arrest at 5 uM after 22 hrs by DAPI/FITC staining-based laser fluorescence confocal microscopic analysis (reference value: 1.1 %); format: functional
A549 [10] = test: Effect on chromosomal alteration in human A549 cells at 10 uM after 22 hrs by DAPI/FITC staining-based laser fluorescence confocal microscopic analysis
A549 [11] = test: Antimitotic activity against human A549 cells assessed as cell mitotic arrest at 10 uM after 22 hrs by DAPI/FITC staining-based laser fluorescence confocal microscopic analysis (reference value: 1.1 %); format: functional
SW480 = test: Cytotoxicity against human SW480 cells after 48 hrs by MTT assay; format: functional, cell-based; settings: Homo sapiens, SW480, 48 h; how it was run: as §1
A549 [12] = test: Effect on spindle microtubule dynamics in human A549 cells at 10 uM after 22 hrs by DAPI/FITC staining-based laser fluorescence confocal microscopic analysis
A549 [13] = test: Cell cycle arrest in human A549 cells assessed as accumulation at G1 phase at 10 uM after 24 hrs by propidium iodide staining-based flow cytometry (reference value: 87.56 %); format: functional
A549 [14] = test: Cytotoxicity against human A549 cells after 48 hrs by MTT assay; format: functional, cell-based; settings: Homo sapiens, A549, 48 h; how it was run: as §1
A549 [15] = test: Cell cycle arrest in human A549 cells assessed as accumulation at G2/M phase after 24 hrs by propidium iodide staining-based flow cytometry; format: functional
HeLa [16] = test: Cytotoxicity against human HeLa cells after 48 hrs by MTT assay; format: functional, cell-based; settings: Homo sapiens, HeLa, 48 h; how it was run: as §1
Mus musculus = test: Toxicity in human A549 cells xenografted BALB/c nude mouse assessed as change in body weight at 100 to 500 mg/kg, ig; format: organism-based; design: dose 100-500 mg/kg, route intragastric; settings: in vivo, po
How it was run: (§3)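 Male BALB/c nude mice, 5 weeks old (18–20 g), implanted subcutaneously in the right armpit with A549 tumor fragments (3 mm3). On day 13, at 100–200 mm3, daily intragastric dosing began: 100 or 500 mg/kg test compound, or 30 mg/kg paclitaxel, in Tween-80 diluted with saline. Vehicle given ip. Tumor volume and body weight followed; n = 6; inhibition rate at day 16.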

A549 [17] = test: Antitumor activity against human A549 cells xenografted in ig dosed BALB/c nude mouse assessed as tumor growth inhibition measured on day 16; format: functional, organism-based; how it was run: as §3
A549 [18] = test: Induction of apoptosis in human A549 cells assessed as late apoptotic cells at 5 uM after 24 hrs by annexin V-FITC/propidium iodide staining-based flow cytometry (reference value: 1.02%); format: functional
A549 [19] = test: Cell cycle arrest in human A549 cells assessed as accumulation at G2/M phase at 5 uM after 24 hrs by propidium iodide staining-based flow cytometry (reference value: 2.78 %); format: functional
A549 [20] = test: Effect on microtubule dynamics in human A549 cells at 5 to 10 uM after 22 hrs by DAPI/FITC staining-based laser fluorescence confocal microscopic analysis; format: functional, cell-based; how it was run: as §2
A549 [21] = test: Induction of apoptosis in human A549 cells assessed as viable cells at 1 uM after 24 hrs by annexin V-FITC/propidium iodide staining-based flow cytometry (reference value: 94.08%); format: functional; settings: A549, 24 h, read-out: Activity
A549 [22] = test: Cell cycle arrest in human A549 cells assessed as accumulation at S phase at 10 uM after 24 hrs by propidium iodide staining-based flow cytometry (reference value: 9.12 %); format: functional
A549 [23] = test: Effect on chromosomal alteration in human A549 cells at 10 uM after 22 hrs by DAPI/FITC staining-based laser fluorescence confocal microscopic analysis; format: functional, cell-based; how it was run: as §2
A549 [24] = test: Cell cycle arrest in human A549 cells assessed as accumulation at S phase at 1 uM after 24 hrs by propidium iodide staining-based flow cytometry (reference value: 9.12 %); format: functional
A549 [25] = test: Cell cycle arrest in human A549 cells assessed as accumulation at G2/M phase at 1 uM after 24 hrs by propidium iodide staining-based flow cytometry (reference value: 2.78 %); format: functional
A549 [26] = test: Cell cycle arrest in human A549 cells assessed as accumulation at S phase at 5 uM after 24 hrs by propidium iodide staining-based flow cytometry (reference value: 9.12 %); format: functional
A549 [27] = test: Induction of apoptosis in human A549 cells assessed as late apoptotic cells at 1 uM after 24 hrs by annexin V-FITC/propidium iodide staining-based flow cytometry (reference value: 1.02%); format: functional
A549 [28] = test: Induction of apoptosis in human A549 cells assessed as necrotic cells at 5 uM after 24 hrs by annexin V-FITC/propidium iodide staining-based flow cytometry (reference value: 2.76%); format: functional
A549 [29] = test: Cell cycle arrest in human A549 cells assessed as accumulation at G2/M phase at 0.1 uM after 24 hrs by propidium iodide staining-based flow cytometry (reference value: 2.78 %); format: functional
K562 = test: Cytotoxicity against human K562 cells after 48 hrs by MTT assay; format: functional, cell-based; settings: Homo sapiens, K562, 48 h; how it was run: as §1

With `COc1cc([C@@H]2C[C@]2(CO)C(=O)Nc2ccccc2Cl)cc(OC)c1OC` the IC50 (HeLa [1]) was 10.7 µM, the viability at 10 µM (A549 [2]) was 40.9% and the Activity (A549 [3]) was 78.7%. The Activity (A549 [4]) was 37.4%, the Activity (A549 [5]) was 9.54% and the Activity (A549 [6]) was 38.41%. For the same molecule, the Activity (A549 [7]) was “Active”, the “Ratio IC50” value (HeLa [8]) was 1.3 and the Activity (A549 [9]) was 53.1%. The Activity (A549 [10]) was “Active”, the Activity (A549 [11]) was 78.8% and the IC50 (SW480) was 13.2 µM. The Activity (A549 [12]) was “Active”, the Activity (A549 [13]) was 9.85% and the IC50 (A549 [14]) was 4.4 µM. The Activity (A549 [15]) was “Dose-dependent effect”, the IC50 (HeLa [16]) was 8.1 µM and the Activity (Mus musculus) was “Non-toxic”. The TGI (A549 [17]) was “Dose-dependent effect”, the Activity (A549 [18]) was 1.36% and the Activity (A549 [19]) was 60.85%. The Activity (A549 [20]) was “Active”, the viability at 1 µM (A549 [21]) was 80.2% and the Activity (A549 [22]) was 10.29%. The Activity (A549 [23]) was “Active”, the Activity (A549 [24]) was 9.96% and the Activity (A549 [25]) was 51.68%. It also gave an Activity (A549 [26]) of 10.81%, an Activity (A549 [27]) of 2.82% and an Activity (A549 [28]) of 2.04%. It also gave an Activity (A549 [29]) of 12.53% and an IC50 (K562) of 16.9 µM.
